Assay outcomes as filed in PubChem BioAssay.
FGF22 binding-1: binders of human FGF22 protein, primary screen, FGF22 synaptogenesis inhibitor project, biophysical, thermal shift, single point; activity (Tm shift, normalised), % at 9.99 µM; Fibroblast growth factor 22 (Homo sapiens), Q9HCT0; AID 651658, 2012; 340,000 compounds, 1.5% hits; recombinant FGF22 thermal shift, SYPRO orange fluorescence; percent of sucrose octasulfate shift, DMSO zero;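 active = mean Tm shift, scaled 0 neutral to 100 positive control, at about 1.3% or above, every replicate too, limit read from the data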
Target sequence (Q9HCT0 whole entry, looked up): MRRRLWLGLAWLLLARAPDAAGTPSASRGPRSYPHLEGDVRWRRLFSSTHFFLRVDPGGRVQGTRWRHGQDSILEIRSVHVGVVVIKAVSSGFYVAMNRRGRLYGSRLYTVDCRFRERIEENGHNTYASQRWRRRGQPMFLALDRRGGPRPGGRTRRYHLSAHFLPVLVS
FN deposition inh: inhibitors of fibronectin matrix deposition, primary screen, AH1F cells, Alexa488-fibronectin fluorescence, plate reader | AH1F fibroblasts, overnight | inhibition, % at 12.6 µM | 350,000 compounds, 0.086% hits;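 active = mean inhibition across replicates of 30% or more, regardless of how many single replicates reach that level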;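 also: positive control wells lacked labelled fibronectin entirely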
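test system = AH1F fibroblasts assembling fluorescent fibronectin matrix | quantity = 10000 AH1F cells per well | buffer or medium = DMEM plus 2% serum, read in PBS | doses = single dose, pinned | incubation = 1 h cell attachment, overnight exposure to compound and label | detection = fluorescence at 485 nm excitation, 525 nm emission | read-out basis = inhibition from reduced deposited-fibronectin fluorescence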
HIV Env fusion: inhibitors of HIV-1 Env-driven cell-cell fusion, primary screen, HeLa-JRFL effector, CEM21 target cells, luciferase. AID 651610, 2012. inhibition, % at 12.3 µM. 360,000 compounds, 1.1% hits;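 active = mean replicate inhibition score of at least 50 and every replicate individually at or above 50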;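 also: 0% = plate neutral controls and 100% = maraviroc near 300 nM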
PGC1a acetyl inh: inhibitors of PGC1a acetylation signal, primary screen, cell-based, U2OS, AlphaScreen, inhibitor mode; AlphaScreen anti-acetyl-lysine; with virally co-expressed GCN5 acetyltransferase; inhibition, % at 15.6 µM; 350,000 compounds, 0.17% hits;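 active = every replicate shows inhibition of at least 40%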;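 also: 0% = neutral control wells and 100% = positive control wells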
PAX8 inh HTS: inhibitors of PAX8-driven TPO luciferase reporter, primary screen, RMG-I cells, single concentration | inhibition, % at 12.6 µM | 360,000 compounds, 1.2% hits | SteadyGlo, 24 h;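 active = mean replicate inhibition at least 60% with every replicate also reaching 60%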;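 also: luciferase light reporting Pax8 driven TPO promoter activity; plate controls were median of neutral control wells for no effect and mitoxantrone controls for full effect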
EWS-Fli block: EWS/Fli-driven NR0B1 reporter inhibitors, primary screen, A673 cells, NR0B1 luciferase, luminescence, MLPCN library; inhibition, % at 12.6 µM; 350,000 compounds, 0.67% hits; viability-normalised;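 active = mean inhibition of at least 50% after viability correction, with every replicate also passing that limit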;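 also: firefly luciferase signal divided by Alamar Blue viability fluorescence both relative to DMSO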
FGF22 binding-2: binders of human FGF22 protein, dose response, FGF22 synaptogenesis inhibitor project, biophysical, thermal shift, cherry-pick retest; shares compounds with FGF22 binding-1; recombinant FGF22 thermal shift, SYPRO orange fluorescence; thermal shift activity, °C (ΔTm) at 38 µM; 1,000 compounds, 2% hits;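 active = fitted rise in melting shift crosses a set limit at or below the top valid dose tested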
SYPRO no-protein: compound-only thermal shift signal without protein, dose response, artefact control for FGF22 binder project, biochemical, cherry-picked samples, RT-PCR instrument | AC50, µM (top dose mostly 38 µM) | 1,000 compounds, 2% hits | shares compounds with FGF22 binding-1 | compound-only SYPRO orange thermal shift counter-screen, no protein;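 active = rising signal whose fitted curve reaches the 0.54 level within the top valid dose, showing a melting point, actives reach about 13 µM in these data; inactive = the rest, including activity in the opposite direction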; also: value is where the raw curve crosses a fixed level and not half-maximal
* marks the source's active call; other numbers are inactive results; i = inactive; nt = not tested or not shown; [ ] = dose if it differs, or a comment. Rows were chosen to be rich in hits. Some 3.1% of all compounds tested hit in one or more screens of this group.

SMILES | FGF22 binding-1 | FN deposition inh | HIV Env fusion | PGC1a acetyl inh | PAX8 inh HTS | EWS-Fli block | others
COC(=O)[C@@H]1[C@@H](CO)[C@@H]2Cn3c(ccc(/C=C/c4ccccc4)c3=O)[C@H]1N2CC1CCCC1 | 0 | nt | nt | 0 | 29 | 3
O=C(Cc1ccccc1)N1CC2(C1)[C@H](c1ccccc1)[C@H](CO)N2Cc1cccc(Cl)c1 | 0 | -4 | nt | -23 | 29 | 4
Fc1ccc(CCNCc2ccc(Br)cc2)cc1 | 44* | 13 | 11 | 5 | -18 | 5
CN(C)c1ccc(/C=C/c2cc[n+](C)c3ccccc23)cc1 | -1 | 0 | -11 | 5 | 95* | 4
CC[n+]1c(/C=C/N(C)c2ccccc2)sc2ccc(Cl)cc21 | nt | -12 | 79* | 13 | nt | nt
C[C@H]1CN([C@@H](C)CO)C(=O)c2c(c3ccccc3n2C)-c2ccccc2CO[C@@H]1CN(C)C(=O)Oc1ccccc1 | nt | 13 | nt | -2 | 27 | 2
COc1ccc(C#Cc2ccc([C@@H]3[C@@H](CO)N4CCCCN(C(=O)Cc5ccncc5)C[C@@H]34)cc2)cc1 | -1 | nt | nt | 11 | 2 | nt
CCC(C)n1c(O)c(C(c2ccccn2)c2c(O)n(C(C)CC)c(=S)[nH]c2=O)c(=O)[nH]c1=S (centres undefined) | 26* | nt | nt | 11 | nt | 19 | FGF22 binding-2=-0.062;SYPRO no-protein=i
COC(=O)[C@H]1[C@H](CO)[C@H]2Cn3c(ccc(/C=C/c4ccccc4)c3=O)[C@@H]1N2CC1CCCC1 | 0 | nt | nt | -5 | 22 | 2
O=C(Cc1cccnc1)N1CCCCN2[C@H](CO)[C@@H](c3ccc(C#CC4CCCC4)cc3)[C@H]2C1 | 0 | nt | nt | 12 | 1 | 0
CC(=O)O[C@@]12CO[C@@H]1C[C@H](O)[C@@]1(C)C(=O)[C@H](O)C3=C(C)[C@@H](O)C[C@@](O)([C@@H](OC(=O)c4ccccc4)C12)C3(C)C (some centres undefined) | 0 | nt | nt | -3 | nt | -10
COC(=O)C1=C(c2cc3ccccc3o2)C[C@@H]2CC[C@H]1N2C(=O)N1CCCC1 | nt | 4 | 16 | -27 | 5 | -3
CC12CCC(=O)C=C1C=CC1C2CCC2(C)C(O)CCC12 (centres undefined) | 0 | 14 | 81* | -2 | 3 | 10
CC(Cc1ccc(O)cc1)NCC(O)c1cc(O)cc(O)c1 (centres undefined) | 0 | 11 | 74* | -4 | 1 | 2
O=C(c1cccc2ccccc12)C1CCCN(Cc2ccon2)C1 (centres undefined) | 2.2* | 10 | 4 | -2 | 16 | 7 | FGF22 binding-2=-0.008;SYPRO no-protein=i
O=C(O)[C@@H]1[C@@H](CO)[C@@H]2Cn3c(ccc(-c4ccncc4)c3=O)[C@H]1N2S(=O)(=O)c1ccccc1F | nt | 4 | -43[16.7 µM] | nt | nt | -3
CC[n+]1c(/C=C/C=C/c2ccc(N(C)C)cc2)sc2ccccc21 | -1 | 2 | 26 | 20 | 80* | 23
CCCNC(=O)[C@H]1[C@H](CO)[C@H]2Cn3c(cccc3=O)[C@H]2N1C | 0 | nt | 16[16.7 µM] | nt | -14 | -4
COC(=O)[C@@H]1[C@@H](CO)[C@@H]2Cn3c(ccc(-c4cccc(F)c4)c3=O)[C@H]1N2C(=O)CC1CC1 | 0 | nt | nt | nt | nt | -3
C[n+]1ccc(-c2ccccc2)c2ccccc21 | 0 | 5 | 16 | -3 | -4 | 17
